From PubChem BioAssay come the findings set out here.

Activity calls are given as the source filed them. Cut-off read from the data, not from the text of the source, unless noted: active = inhibition above about 30%; inactive = the rest.

A short description of assay [1]: Her2 expression decrease, cell viability multiplex – SKBR3 breast tumor cells, AlphaScreen, ATP viability, primary screen (AID 461;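 active = Her2 level under about 52% in both replicate screens, with viability over 70% of control, limit read from the data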;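 for Her2 level: lower value means less Her2 protein in the cells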;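 for viability: percent of carrier control wells set as 100% viability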). The settings on record: SKBR3 Her2 protein level, 18-24 h, measured here: SKBR3 viability, ATP luminescence, at 10 µM.
Assay [2] concerns the target Receptor tyrosine-protein kinase erbB-2 (Homo sapiens) (UniProt P04626). The description is as above. Particulars: 18-24 h, at 10 µM, stronger effect = lower value.
Assay [3] can be described thus: reduced viability of SK-BR-3 breast cancer cells – cell-based, 24 h, human, pilot screen (AID 572;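 active = viability at or below 10% of carrier control in both of two separate runs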;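 note: compound exposure lasted between 18 and 24 h rather than exactly 24 h; 100% = carrier-treated control wells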). The settings on record: SK-BR-3 viability, CellTiter-Glo luminescence, at 10 µM, stronger effect = lower value.
Assay [4] can be described thus: HUVEC growth inhibition – cell-based, human, primary screen (AID 575;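 active = viability at or below 30% in both replicate assays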;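 note: 100% = median of untreated cell wells with 0.1% DMSO on each plate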). Particulars: HUVEC proliferation, CellTiter-Glo luminescence, 72 h; at 10 µM; stronger effect = lower value. Summed up:
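Timing: 72 h treatment at 37 °C; material: HUVEC primary cells; technique: CellTiter-Glo luminescence measuring cellular ATP; controls: vehicle and MePR control wells; measure: percent of median DMSO-control luminescence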

Assay [5] in a line: H69AR cell proliferation blockers – human, duplicate replicates, primary screen (AID 580;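 active = viability at or under a set limit in both replicates, limit being median viability minus 3 SD, cut at about 48% in these data, passing the limit was not always enough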;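 note: 100% = mean luminescence of untreated wells and 0% = no signal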). Particulars: H69AR lung tumor cells viability, ATP luminescence, 72 h; at 10 µM; stronger effect = lower value.
A short description of assay [6]: MRP1 drug-resistance reversers in H69AR cells – cell-based, doxorubicin co-treatment, pilot screen (AID 601;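 active = viability loss from added drug above about 55%, and viability with drug at most 40%, in both replicates, limit read from the data, passing the limit was not always enough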). The settings on record: CellTiter-Glo, 72 h, at 10 µM; for differential viability (reversal): stronger effect = higher value.
The nature of assay [7]: yeast transport mutant growth inhibition pilot in 384-well plates, post-Golgi transport modulator project (AID 636; in the data active = inhibition above about 31%). The settings on record: absorbance 615 nm, about 18 h, stronger effect = higher value.
Assay [8] can be described thus: growth suppression of yeast trafficking mutant, preliminary HTS, modulators of trafficking downstream of Golgi apparatus project, 1536-format plate, OD 615 nm (AID 637). The settings on record: yeast transport mutant growth, absorbance 615 nm, 18 h; stronger effect = higher value.
[9] abbreviates: H69AR cells + 2 uM doxorubicin, measured here: viability with 2 uM doxorubicin, stronger effect = lower value.
The mark [10] stands for this setting: H69AR cells, compound alone cytotoxicity.

Receptor tyrosine-protein kinase erbB-2 (Homo sapiens), sequence (P04626 whole entry, looked up): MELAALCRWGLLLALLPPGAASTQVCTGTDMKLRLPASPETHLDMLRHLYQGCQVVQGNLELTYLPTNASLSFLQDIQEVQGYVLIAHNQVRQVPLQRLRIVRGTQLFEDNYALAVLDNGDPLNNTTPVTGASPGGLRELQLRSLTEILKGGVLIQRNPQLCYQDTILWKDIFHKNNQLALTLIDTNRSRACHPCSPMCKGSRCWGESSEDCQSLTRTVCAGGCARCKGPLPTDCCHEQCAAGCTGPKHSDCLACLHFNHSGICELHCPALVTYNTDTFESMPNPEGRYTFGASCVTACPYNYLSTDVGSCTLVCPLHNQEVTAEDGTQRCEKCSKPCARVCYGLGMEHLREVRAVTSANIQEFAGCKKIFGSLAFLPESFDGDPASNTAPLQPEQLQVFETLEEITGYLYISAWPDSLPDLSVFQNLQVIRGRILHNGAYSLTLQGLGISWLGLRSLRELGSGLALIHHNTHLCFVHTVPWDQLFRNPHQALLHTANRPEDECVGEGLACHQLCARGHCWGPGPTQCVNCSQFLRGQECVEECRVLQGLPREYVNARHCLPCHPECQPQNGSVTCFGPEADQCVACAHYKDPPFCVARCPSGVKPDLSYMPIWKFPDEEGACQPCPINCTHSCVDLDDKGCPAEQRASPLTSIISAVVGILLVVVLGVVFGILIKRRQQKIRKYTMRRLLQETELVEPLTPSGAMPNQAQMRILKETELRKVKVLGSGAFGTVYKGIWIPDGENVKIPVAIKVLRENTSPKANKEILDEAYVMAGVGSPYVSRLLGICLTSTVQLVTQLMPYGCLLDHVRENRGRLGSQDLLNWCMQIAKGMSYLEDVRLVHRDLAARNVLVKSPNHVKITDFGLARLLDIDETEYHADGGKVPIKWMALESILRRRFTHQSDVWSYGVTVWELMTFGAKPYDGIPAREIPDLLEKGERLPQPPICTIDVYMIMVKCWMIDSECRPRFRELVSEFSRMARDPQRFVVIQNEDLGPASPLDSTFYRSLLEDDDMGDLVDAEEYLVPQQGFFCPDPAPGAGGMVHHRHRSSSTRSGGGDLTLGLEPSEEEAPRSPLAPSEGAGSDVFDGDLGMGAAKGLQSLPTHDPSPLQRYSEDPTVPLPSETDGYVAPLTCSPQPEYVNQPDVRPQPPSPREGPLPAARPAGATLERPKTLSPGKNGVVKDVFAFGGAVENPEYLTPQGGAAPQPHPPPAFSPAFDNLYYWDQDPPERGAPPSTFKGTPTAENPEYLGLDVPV

For `CCc1nnc(NC(=O)c2ccc(S(=O)(=O)NC3CCCCC3)cc2)s1`, the viability is 86.5% in assay [1]; 86.5% (inactive) in assay [3]; 74% (inactive) in assay [4]; 80.1% (inactive) in assay [5]; 37.1% in assay [6] (setting [9]); 80.1% in assay [6] (setting [10]). For the same molecule, the Her2 level in assay [2] was 69.5% (inactive). Moreover, in assay [6] (H69AR cells + 2 uM doxorubicin), the differential viability (reversal) was 43% (inactive). The inhibition in assay [7] was -5.68% (inactive); in assay [8], -8.33% (inactive).
Consider `CC(C)(C)n1ncc2c(=O)n(CC(=O)NCc3ccco3)cnc21`, for which the viability in assay [1] was 91.5%; in assay [3], 91.5% (inactive); in assay [4], 111% (inactive); in assay [5], 68.5% (inactive); in assay [6] (setting [9]) it was 80.8%; in assay [6] (setting [10]) it was 68.5%. Further, the Her2 level in assay [2] is 94% (inactive). The differential viability (reversal) in assay [6] (H69AR cells + 2 uM doxorubicin) is -12.3% (inactive). Also, the inhibition in assay [7] is -1.45% (inactive); in assay [8] it was -10.5% (inactive).
As to `Cc1cc2n(n1)C(c1ccccc1)Nc1ccccc1-2` (stereo not given), the viability in assay [1] is 97%; in assay [3] it was 97% (inactive); in assay [4] it was 77.1% (inactive); in assay [5], 90.7% (inactive); in assay [6] (setting [9]), 89.1%; in assay [6] (setting [10]), 90.7%. Also, the Her2 level in assay [2] was 104% (inactive). In addition, the differential viability (reversal) in assay [6] (H69AR cells + 2 uM doxorubicin) was 1.64% (inactive). Moreover, the inhibition was -6% (inactive) in assay [7] and -6.13% (inactive) in assay [8].
Take `CC(NC(=O)COc1ccc(Br)cc1)C(=O)O` (stereo not given): the viability in assay [1] was 108%; in assay [3], 108% (inactive); in assay [4] it was 104% (inactive); in assay [5] it was 91.8% (inactive); in assay [6] (setting [9]) it was 87.6%; in assay [6] (setting [10]), 91.8%. The Her2 level in assay [2] is 114% (inactive). Moreover, the differential viability (reversal) in assay [6] (H69AR cells + 2 uM doxorubicin) was 4.2% (inactive). For the same molecule, the inhibition is -3.64% (inactive) in assay [7] and -2.33% (inactive) in assay [8].
As for `Cc1cccn2c(=O)c3cc(C#N)c(=NC(=O)c4cccnc4)n(CC4CCCO4)c3nc12` (stereo not given), the viability in assay [1] is 92.5%; in assay [3], 92.5% (inactive); in assay [4] it was 94.4% (inactive); in assay [5] it was 71.1% (inactive); in assay [6] (setting [9]) it was 44.1%; in assay [6] (setting [10]) it was 71.1%. For the same molecule, in assay [2], the Her2 level was 108% (inactive). The differential viability (reversal) in assay [6] (H69AR cells + 2 uM doxorubicin) was 27% (inactive). Also, the results for the inhibition in assay [7] and in assay [8] were -1.18% (inactive) and -9.35% (inactive), respectively.
In the case of `O=c1oc2ccccc2c(O)c1C=NCc1ccccn1`, the viability in assay [1] was 88%; in assay [3] it was 88% (inactive); in assay [4] it was 67.6% (inactive); in assay [5], 76.8% (inactive); in assay [6] (setting [9]), 87.3%; in assay [6] (setting [10]), 76.8%. The Her2 level in assay [2] is 93.5% (inactive). Further, the differential viability (reversal) in assay [6] (H69AR cells + 2 uM doxorubicin) is -10.5% (inactive). For the same molecule, the inhibition in assay [7] was -8.11% (inactive); in assay [8], -5.57% (inactive).
As to `CCC(=O)N1CCc2cc(Br)cc(S(=O)(=O)N3CCCCCC3)c21`, the viability is 88.5% in assay [1]; 88.5% (inactive) in assay [3]; 97.2% (inactive) in assay [4]; 95.5% (inactive) in assay [5]; 93.4% in assay [6] (setting [9]); 95.5% in assay [6] (setting [10]). Moreover, the Her2 level in assay [2] is 87% (inactive). For the same molecule, the differential viability (reversal) in assay [6] (H69AR cells + 2 uM doxorubicin) is 2.03% (inactive). Besides, the inhibition in assay [7] was -3.03% (inactive); in assay [8] it was 4.91% (inactive).
Regarding `Cc1csc2nc(CNC(=O)c3ccco3)cn12`, the viability in assay [1] is 86%; in assay [3], 86% (inactive); in assay [4], 95.6% (inactive); in assay [5], 112% (inactive); in assay [6] (setting [9]), 98.5%; in assay [6] (setting [10]), 112%. For the same molecule, the Her2 level in assay [2] is 102% (inactive). The differential viability (reversal) in assay [6] (H69AR cells + 2 uM doxorubicin) is 13.9% (inactive). Besides, the values for the inhibition in assay [7] and in assay [8] were -1.2% (inactive) and -4.35% (inactive), respectively.
As to `Cn1c(SCC(=O)N2CCOCC2)nnc1-c1cnccn1`, the viability in assay [1] is 109%; in assay [3] it was 109% (inactive); in assay [4], 101% (inactive); in assay [5], 109% (inactive); in assay [6] (setting [9]), 98.7%; in assay [6] (setting [10]), 109%. The Her2 level in assay [2] is 116% (inactive). For the same molecule, the differential viability (reversal) in assay [6] (H69AR cells + 2 uM doxorubicin) is 10.4% (inactive). Besides, the inhibition is -4.34% (inactive) in assay [7] and -9.17% (inactive) in assay [8].
Take `COCC(=O)N(Cc1cc2cc(OC)ccc2[nH]c1=O)c1ccccc1`: the viability in assay [1] is 104%; in assay [3], 104% (inactive); in assay [4] it was 90.3% (inactive); in assay [5], 90.4% (inactive); in assay [6] (setting [9]), 86.5%; in assay [6] (setting [10]), 90.4%. Further, the Her2 level in assay [2] was 112% (inactive). In assay [6] (H69AR cells + 2 uM doxorubicin), the differential viability (reversal) is 3.91% (inactive). Also, the inhibition in assay [7] was -2.86% (inactive); in assay [8], -6% (inactive).
`COc1cc(OC)c(C2N(C)c3ccccc3N2C)cc1OC`: the viability in assay [1] is 91.5%; in assay [3], 91.5% (inactive); in assay [4], 86.7% (inactive); in assay [5], 107% (inactive); in assay [6] (setting [9]), 98.4%; in assay [6] (setting [10]), 107%. Also, the Her2 level in assay [2] is 112% (inactive). For the same molecule, in assay [6] (H69AR cells + 2 uM doxorubicin), the differential viability (reversal) is 8.16% (inactive). Besides, the inhibition in assay [7] is -5.68% (inactive); in assay [8], 4.26% (inactive).
As to `CCOC(=O)N1CCN(C(=O)c2ccc3c(=O)n(CCc4ccccc4)c(=O)[nH]c3c2)CC1`, the viability was 98.5% in assay [1]; 98.5% (inactive) in assay [3]; 77.1% (inactive) in assay [4]; 85.6% (inactive) in assay [5]; 55.6% in assay [6] (setting [9]); 85.6% in assay [6] (setting [10]). The Her2 level in assay [2] is 108% (inactive). In assay [6] (H69AR cells + 2 uM doxorubicin), the differential viability (reversal) was 30% (inactive). In addition, the inhibition in assay [7] is -1.49% (inactive); in assay [8], 14.8% (inactive).
Take `Cc1csc(NC(=O)c2cc3c(s2)-c2ccccc2OC3)n1`: the viability in assay [1] was 91%; in assay [3] it was 91% (inactive); in assay [4], 75% (inactive); in assay [5] it was 37.7% (active); in assay [6] (setting [9]), 55.5%; in assay [6] (setting [10]), 37.7%. In assay [2], the Her2 level was 92.5% (inactive). The differential viability (reversal) in assay [6] (H69AR cells + 2 uM doxorubicin) is -17.7% (inactive). Also, the figures for the inhibition in assay [7] and in assay [8] were -2.82% (inactive) and -1% (inactive), respectively.
Turning to `CCOc1cccc(/C(O)=C2/C(=O)C(=O)N(CCN3CCOCC3)C2c2cccnc2)c1` (stereo not given), the viability in assay [1] is 98.5%; in assay [3], 98.5% (inactive); in assay [4], 87.3% (inactive); in assay [5], 103% (inactive); in assay [6] (setting [9]) it was 98.2%; in assay [6] (setting [10]) it was 103%. Also, the Her2 level in assay [2] is 99.5% (inactive). For the same molecule, in assay [6] (H69AR cells + 2 uM doxorubicin), the differential viability (reversal) is 5.18% (inactive). Also, the figures for the inhibition in assay [7] and in assay [8] were -3.68% (inactive) and -3.17% (inactive), respectively.
Turning to `CCOC(=O)c1c(C)[nH]c(C=Nc2ccccc2)c1O`, the viability was 94% in assay [1]; 94% (inactive) in assay [3]; 106% (inactive) in assay [4]; 101% (inactive) in assay [5]; 90.8% in assay [6] (setting [9]); 101% in assay [6] (setting [10]). In assay [2], the Her2 level is 91.5% (inactive). Moreover, the differential viability (reversal) in assay [6] (H69AR cells + 2 uM doxorubicin) is 10.2% (inactive). In addition, the results for the inhibition in assay [7] and in assay [8] were -4.13% (inactive) and 11.4% (inactive), respectively.
For the molecule `Cc1nc2sc(C(c3cccc(F)c3)N3CCOCC3)c(O)n2n1` (stereo not given), the viability in assay [1] was 117%; in assay [3], 117% (inactive); in assay [4] it was 90.8% (inactive); in assay [5] it was 94.7% (inactive); in assay [6] (setting [9]), 87%; in assay [6] (setting [10]) it was 94.7%. Also, the Her2 level in assay [2] is 93.5% (inactive). For the same molecule, the differential viability (reversal) in assay [6] (H69AR cells + 2 uM doxorubicin) is 7.72% (inactive). The inhibition in assay [7] was -4.79% (inactive); in assay [8], -3.65% (inactive).
